Assay results of several laboratories.
Protocols differ between the studies behind these lines.
Observed: cell growth or viability

| SMILES | cell line | technique | time | IC50 |
| --- | --- | --- | --- | --- |
| CC(C)(C)c1cnc(CSc2cnc(NC(=O)C3CCN(C(=O)CCCCCCN4Cc5cc6c(cc5C4)C(=O)N(C4CCC(=O)NC4=O)C6=O)CC3)s2)o1 (stereo not drawn) | TC-71 | MTT | 72 h | 9.58 nM |
| C=CCn1c(=O)c2cnc(Nc3ccc(N4CCN(C)CC4)cc3)nc2n1-c1ccc2c(n1)[C@@](O)(CC)CC2 | OVCAR-3 | ATP luminescence | 72 h | 295 nM |
| O=C(O)c1ccc(NCc2ccc(Br)cc2)cc1 | NCI-H69 | resazurin | 72 h | > 100000 nM |
| CC(C)(C)c1cnc(CSc2cnc(NC(=O)C3CCN(C(=O)CCCCN4Cc5cc6c(cc5C4)C(=O)N(C4CCC(=O)NC4=O)C6=O)CC3)s2)o1 (stereo not drawn) | TC-71 | MTT | 72 h | 13 nM |
| COc1cccc(CNc2ccc(C(=O)O)cc2)c1O | NCI-H69 | resazurin | 72 h | > 100000 nM |
| CC(C)(C)NS(=O)(=O)c1cccc(C(=O)N2CC3(CCC4(CC4)CC3)c3cc(NS(C)(=O)=O)ccc32)c1 | OVCAR-3 | – | 7 days | 11 nM |
| CC(C)(C)c1cnc(CSc2cnc(NC(=O)C3CCN(C(=O)CCCCCN4Cc5cc6c(cc5C4)C(=O)N(C4CCC(=O)NC4=O)C6=O)CC3)s2)o1 (stereo not drawn) | TC-71 | MTT | 72 h | 4.71 nM |
| Cc1cc2c(C(N)=O)cccc2n1-c1nc2c(c(NCc3ccccc3)n1)CCCN2 | RPMI-8226 | ATP luminescence | 72 h | 900 nM |
| O=C(O)c1ccc(NCc2cccc(C(F)(F)F)c2)cc1 | NCI-H69 | resazurin | 72 h | > 100000 nM |
| Cc1cc2c(C(N)=O)cccc2n1-c1nc(NCc2ccccc2)c2c(n1)NC(C)CC2 (stereo not drawn) | RPMI-8226 | ATP luminescence | 72 h | 1300 nM |
| CC(C)(C)c1cnc(CSc2cnc(NC(=O)C3CCN(CC(=O)NCCOCCOCCOCCNc4cccc5c4C(=O)N(C4CCC(=O)NC4=O)C5=O)CC3)s2)o1 (stereo not drawn) | TC-71 | MTT | 72 h | 21.6 nM |
| O=C(O)c1ccc(NCc2ccccc2)cc1 | NCI-H69 | resazurin | 72 h | > 100000 nM |
| CONC(=O)c1cccc2c1cc(C)n2-c1nc2c(c(NCc3ccccc3)n1)CCCN2 | RPMI-8226 | ATP luminescence | 72 h | 500 nM |
| CC(C)(C)c1cnc(CSc2cnc(NC(=O)C3CCN(C(=O)CCCCCCCCCCCN4Cc5cc6c(cc5C4)C(=O)N(C4CCC(=O)NC4=O)C6=O)CC3)s2)o1 (stereo not drawn) | TC-71 | MTT | 72 h | 79.9 nM |
| COc1cccc(CNc2ccc(C(=O)O)cc2)c1OC | NCI-H69 | resazurin | 72 h | > 100000 nM |
| Cc1cc2c(C(N)=O)nccc2n1-c1nc2c(c(NCc3ccccc3)n1)CCCN2 | RPMI-8226 | ATP luminescence | 72 h | 4900 nM |
| CC(C)(C)c1cnc(CSc2cnc(NC(=O)C3CCNCC3)s2)o1 | TC-71 | MTT | 72 h | 48.9 nM |
| Cc1cc2c(C(N)=O)cccc2n1-c1nc2c(c(NCc3ccccc3O)n1)CCCN2 | RPMI-8226 | ATP luminescence | 72 h | 9800 nM |
| COc1ccc(CNc2ccc(C(=O)O)cc2)cc1OC | NCI-H69 | resazurin | 72 h | > 100000 nM |
| CONC(=O)Cc1c(C)n(-c2nc3c(c(NCc4ccccc4)n2)CCCN3)c2ccccc12 | RPMI-8226 | ATP luminescence | 72 h | 8000 nM |
| O=C1CCCC2=C1C(c1c(C(=O)O)[nH]c3ccccc13)c1c(ccc3ccccc13)O2 (stereo not drawn) | 3T3-L1 | MTT | 72 h | 24.1 µg/mL |
